In PubChem BioAssay:
Results filed as inconclusive are left out.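 The calls were made as follows, unless noted: active = viability increase at or above a cutoff of the median across tested compounds plus 3 SD (cut at about 8.5% in these data, passing the limit was not always enough); inconclusive = some gains above the cutoff, reason not given; inactive = the rest.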

Columns and labels:
[1] = OD615 S. cerevisiae growth inhibition, permissive medium, pilot counter-assay, permissive growth control for S. cerevisiae lifespan shortening project (AID 705;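 active = growth inhibition above 25% in both replicates, a cutoff set 3 SD above the mean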); details: OD615, 24 h, at 10 µM, stronger effect = higher value
Summary of the method: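 Material: engineered DeaD yeast; Compound: one dose 10 µM, DMSO 0.25% final; Detection: absorbance (optical density) at 615 nm; Buffer or medium: permissive raffinose/galactose medium; Timing: 24 h exposure, 30 °C.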

[2] = Restrictive medium S. cerevisiae growth inhibition, OD615, pilot screen of yeast lifespan reduction project, restrictive growth control (AID 706;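 active = growth inhibition above a set limit, 3 SD over mean compound inhibition, in both replicates, cut at about 43% in these data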;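 also: modified DeaD lifespan yeast strain shifted to restrictive glucose medium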); details: OD615, 48 h, at 10 µM, stronger effect = higher value
Summary of the method: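 Buffer or medium: restrictive glucose medium (CSMM-D); test system: modified S. cerevisiae; doses: single dose of 10 µM compound final, 0.25% DMSO; schedule: 48 h compound exposure at 30 °C; detection: absorbance (optical density) measured at 615 nm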

[3] = viability gain of MRP-1-high H69AR cells under doxorubicin, pilot screen, MRP-1 activator project, CellTiter-Glo, duplicate (AID 807); details: H69AR viability with doxorubicin, CellTiter-Glo luminescence; at 10 µM; stronger effect = higher value;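 also: compound pretreatment 18-22 h then 72 h combined with doxorubicin; 0% = doxorubicin alone and 100% = vehicle without doxorubicin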
[4] = growth suppression of beta-catenin knockout HCT116, pilot screen, human colon tumor cells (AID 823;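 active = cell viability at or below a set limit in both duplicate runs, the limit being the all-compound median minus 4 SD, cut at about 23% in these data, passing the limit was not always enough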;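 also: 0% = wells killed by 20 µM Hyamine and 100% = untreated DMSO cell wells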); details: CellTiter-Glo, 60 h, at 10 µM, stronger effect = lower value
[5] = growth suppression of PTEN-deleted HCT116, pilot screen, cell-based, HCT116 clonal line, CellTiter-Glo (AID 824;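 active = viability at or below 27.92% in each of two runs, the all-compound median minus 4 SD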;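 also: 0% = 20 µM Hyamine control and 100% = vehicle cell control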); details: 60 h, at 10 µM, stronger effect = lower value
[6] = inhibitors of the yeast RAM network, pilot screen, dse1pr::URA3 reporter, 5-FOA selection (AID 869;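 active = inhibition over a set limit, the all-compound mean plus 3 SD, in both replicate runs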;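 also: 0% = DMSO wells with no growth and 100% = 10 µM 1-NA-PP1 with full growth; RAM network block rescues cells from 5-FOA so hits raise OD615 growth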); details: S. cerevisiae dse1pr::URA3 5-FOA growth, OD615, 2 d; at 10 µM; stronger effect = higher value; strain carries analog-sensitive mutant Cbk1 kinase
[7] = RAM signaling pathway blockade in yeast – S. cerevisiae, Pdr1DBD-CYC8 efflux-inhibited sensitized strain, primary screen (AID 1298;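 active = RAM network inhibition above 8.4% in each of two replicates, 3 SD over the compound average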;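 also: 0% = DMSO untreated cells without growth and 100% = 10 µM 1-NA-PP1 full growth; higher means more yeast growth rescued from 5-FOA killing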); details: S. cerevisiae cbk1-as DSE1-URA3 strain, 5-FOA growth OD615, 2 d; at 50 µM; stronger effect = higher value

COc1cccc(-n2c(=O)[nH]cc(C(=O)Nc3ccc4c(c3)OCCO4)c2=O)c1
inactive: growth inhibition [1] -8.56% | growth inhibition [2] -1.22% | viability increase [3] -1.26% | viability [4] 105% | viability [5] 101% | inhibition [6] 3.17% | RAM network inhibition [7] 5.22%

Cn1cc(S(=O)(=O)N2CCN(Cc3ccccc3)CC2)c(=O)n(C)c1=O
inactive: growth inhibition [1] -11.9% | growth inhibition [2] -10.5% | viability increase [3] -0.5% | viability [4] 95.2% | viability [5] 95.5% | inhibition [6] 0.755% | RAM network inhibition [7] -0.22%

COc1ccc(OC)c2sc(NC(=O)c3ccc(S(=O)(=O)N(C)C)cc3)nc12
inactive: growth inhibition [1] -19.3% | growth inhibition [2] -17.2% | viability increase [3] -5.45% | viability [4] 72.9% | viability [5] 68.9% | inhibition [6] 3.56% | RAM network inhibition [7] 6.48%

CCn1cc(S(=O)(=O)CC(=O)Nc2ccc3c(c2)OCCO3)c2ccccc21
inactive: growth inhibition [1] -12.1% | growth inhibition [2] -19.9% | viability increase [3] 0.14% | viability [4] 101% | viability [5] 95.3% | inhibition [6] 2.54% | RAM network inhibition [7] 9.35%

COc1ccc(-c2nc(CS(=O)CC(=O)NCC3CCCO3)c(C)o2)cc1 (stereo unspecified)
inactive: growth inhibition [1] -7.51% | growth inhibition [2] 15.5% | viability increase [3] -2.38% | viability [4] 97.8% | viability [5] 102% | inhibition [6] -0.795% | RAM network inhibition [7] 4.03%

O=S(=O)(NC1=NCCCCC1)c1cccs1
inactive: growth inhibition [1] -0.86% | growth inhibition [2] -16.7% | viability increase [3] -0.2% | viability [4] 100% | viability [5] 98.2% | inhibition [6] 0.765% | RAM network inhibition [7] 5.54%

COc1ccc2oc(C(=O)CCC(=O)O)c(N)c2c1
inactive: growth inhibition [1] -12.2% | growth inhibition [2] 8.27% | viability increase [3] -0.43% | viability [4] 93.3% | viability [5] 92.5% | inhibition [6] 1.98% | RAM network inhibition [7] 1.31%

COc1ccc(Cc2nnc(NC(=O)c3c(-c4ccccc4)noc3C)s2)cc1
inactive: growth inhibition [1] -14% | growth inhibition [2] -3.4% | viability increase [3] 0.94% | viability [4] 88.3% | viability [5] 85.2% | inhibition [6] 1.82% | RAM network inhibition [7] 5.46%

CCOc1ccc(C2CC(c3cccc(OC)c3)Nc3ncnn32)cc1 (stereo unspecified)
inactive: growth inhibition [1] -2.08% | growth inhibition [2] -1.26% | viability increase [3] -0.82% | viability [4] 94% | viability [5] 90% | inhibition [6] 1.15% | RAM network inhibition [7] 1.4%

O=P(/C(=N/O)Sc1ccccc1)(N1CCOCC1)N1CCOCC1
inactive: growth inhibition [1] -7.6% | growth inhibition [2] 1.87% | viability increase [3] -4.88% | viability [4] 90% | viability [5] 97% | inhibition [6] 0.62% | RAM network inhibition [7] 4.34%

CN(CP(=O)(O)C(O)c1ccccc1)S(C)(=O)=O (stereo unspecified)
inactive: growth inhibition [1] -4.82% | growth inhibition [2] -6.66% | viability increase [3] 0.16% | viability [4] 94.2% | viability [5] 93.4% | inhibition [6] 1.1% | RAM network inhibition [7] 1.86%

Cc1ccc(-c2nnc3n2N=C(c2ccccc2)CS3)cc1
inactive: growth inhibition [1] -5.77% | growth inhibition [2] 6.07% | viability increase [3] -0.74% | viability [4] 97.7% | viability [5] 96.9% | inhibition [6] 3.56% | RAM network inhibition [7] 2.25%

Cc1ccc(-n2ncc3c(=O)n(CC(=O)NCc4ccco4)cnc32)cc1C
inactive: growth inhibition [1] -5.52% | growth inhibition [2] -6.3% | viability increase [3] -5.18% | viability [4] 74.4% | viability [5] 56.4% | inhibition [6] 2.71% | RAM network inhibition [7] 1.9%

CC(C)Oc1ccc(/C(O)=C2/C(=O)C(=O)N(CCCN3CCOCC3)C2c2ccncc2)cc1 (stereo unspecified)
inactive: growth inhibition [1] -3.48% | growth inhibition [2] -4.07% | viability increase [3] -3.89% | viability [4] 93.3% | viability [5] 89.3% | inhibition [6] 0.95% | RAM network inhibition [7] -0.41%

CCCCCCNS(=O)(=O)c1nc2nc(C)cc(C)n2n1
inactive: growth inhibition [1] -15.4% | growth inhibition [2] -13.1% | viability increase [3] 2.63% | viability [4] 104% | viability [5] 104% | inhibition [6] 1.35% | RAM network inhibition [7] 1.21%

O=S(=O)(c1ccc(OCc2nc3ccccc3s2)c(Cl)c1)N1CCOCC1
inactive: growth inhibition [1] -7% | growth inhibition [2] 9.42% | viability increase [3] -0.83% | viability [4] 91.5% | viability [5] 88.6% | inhibition [6] 1.26% | RAM network inhibition [7] -0.57%

CCOC(=O)Nc1ccc2ncn(C)c(=O)c2c1
inactive: growth inhibition [1] -16.6% | growth inhibition [2] -8.55% | viability increase [3] -5.77% | viability [4] 101% | viability [5] 94.8% | inhibition [6] -0.055% | RAM network inhibition [7] 1.08%

CCN1CCN(c2cc(=O)n(C3CCCCC3)c(=O)[nH]2)CC1
inactive: growth inhibition [1] -13.3% | growth inhibition [2] -10.1% | viability increase [3] 0.11% | viability [4] 104% | viability [5] 102% | inhibition [6] 1.2% | RAM network inhibition [7] 2.53%

O=C(Nc1nc2ccc(Cl)cc2s1)c1ccc(Br)o1
inactive: growth inhibition [1] -6.29% | growth inhibition [2] -6.11% | viability increase [3] -2.25% | viability [4] 82.3% | viability [5] 82.7% | inhibition [6] 2.08% | RAM network inhibition [7] 5.17%

COc1cccc(C(c2sc3ncnn3c2O)N2CCN(C(=O)c3ccco3)CC2)c1 (stereo unspecified)
inactive: growth inhibition [1] -11.1% | growth inhibition [2] -5.93% | viability increase [3] 0.76% | viability [4] 104% | viability [5] 101% | inhibition [6] 0.91% | RAM network inhibition [7] 2.1%

Cc1ccc(CNC(=O)c2cc3c(=O)n(C)c4ccccc4c3n2C)o1
inactive: growth inhibition [1] 1.32% | growth inhibition [2] 0.445% | viability increase [3] -4.08% | viability [4] 106% | viability [5] 104% | inhibition [6] 2.61% | RAM network inhibition [7] 4.84%

COc1ccc(OC)c2sc(NC(=O)C3COc4ccccc4O3)nc12 (stereo unspecified)
inactive: growth inhibition [1] -19.7% | growth inhibition [2] -10.6% | viability increase [3] -3.63% | viability [4] 101% | viability [5] 95.6% | inhibition [6] -0.125% | RAM network inhibition [7] 2.87%

CCCCSc1nc2c(cnn2-c2ccc(C)c(C)c2)c(=O)[nH]1
inactive: growth inhibition [1] -3.77% | growth inhibition [2] 8.57% | viability increase [3] -6.91% | viability [4] 59.1% | viability [5] 59.5% | inhibition [6] 1.05% | RAM network inhibition [7] 5.36%

CCN1CCN(C(c2cccs2)C(C)NC(=O)c2cccc(OC)c2)CC1 (stereo unspecified)
inactive: growth inhibition [1] -2.49% | growth inhibition [2] -14.8% | viability increase [3] -2.25% | viability [4] 103% | viability [5] 89.7% | inhibition [6] -0.09% | RAM network inhibition [7] -0.01%

COc1ccc(-c2cc(C(F)(F)F)n3nc(C)cc3n2)cc1
inactive: growth inhibition [1] -16.1% | growth inhibition [2] -2.2% | viability increase [3] 0.18% | viability [4] 96.2% | viability [5] 87% | inhibition [6] 2% | RAM network inhibition [7] -0.06%

COC(=O)c1ccc(COc2ccc3c(C)c(C)c(=O)oc3c2)o1
inactive: growth inhibition [1] -4.33% | growth inhibition [2] -4.88% | viability increase [3] -0.68% | viability [4] 101% | viability [5] 105% | inhibition [6] 1.5% | RAM network inhibition [7] 5.89%

COc1ccc(-n2c(Cc3cccn3C)nnc2SCC(=O)Nc2ccc3c(c2)OCCO3)cc1
inactive: growth inhibition [1] 4.97% | growth inhibition [2] 8.29% | viability increase [3] -1.74% | viability [4] 103% | viability [5] 94.6% | inhibition [6] 1.61% | RAM network inhibition [7] 6.11%

COc1ccc(OCc2nnc3n2N=C(c2ccc(C)cc2)CS3)cc1
inactive: growth inhibition [1] -3.36% | growth inhibition [2] -2.56% | viability increase [3] 2.3% | viability [4] 95.4% | viability [5] 82.1% | inhibition [6] 1.57% | RAM network inhibition [7] 2.58%

O=C(NC1CCCC1)C1c2ccccc2C(=O)N1CCCN1CCOCC1 (stereo unspecified)
inactive: growth inhibition [1] -2.13% | growth inhibition [2] -1.37% | viability increase [3] -1.72% | viability [4] 97.2% | viability [5] 98.4% | inhibition [6] 1.2% | RAM network inhibition [7] 1.51%

COc1ccc(-n2c(Cc3cccn3C)nnc2SCC(=O)Nc2ccccc2C)cc1
inactive: growth inhibition [1] -11.6% | growth inhibition [2] 11.1% | viability increase [3] -2.39% | viability [4] 86% | viability [5] 81.7% | inhibition [6] 1.33% | RAM network inhibition [7] 7.38%

COc1ccccc1N1CCN(c2nc(N)c(C#N)c(CC#N)c2C#N)CC1
inactive: growth inhibition [1] -1.4% | growth inhibition [2] -0.44% | viability increase [3] 2.45% | viability [4] 96.7% | viability [5] 86.3% | inhibition [6] 1.54% | RAM network inhibition [7] 3.57%

CCn1c(=O)cc(OCC(=O)N2CCc3ccccc32)c2ccccc21
inactive: growth inhibition [1] -19% | growth inhibition [2] -15.4% | viability increase [3] -3.92% | viability [4] 96.1% | viability [5] 89.9% | inhibition [6] 2.09% | RAM network inhibition [7] 3.25%

S=c1[nH]nc(CSc2nc3ccccc3s2)o1
inactive: growth inhibition [1] -1.19% | growth inhibition [2] 16.7% | viability increase [3] -4.34% | viability [4] 93.8% | viability [5] 99.1% | inhibition [6] 0.95% | RAM network inhibition [7] 0.83%
